Assay results from ChEMBL document CHEMBL1255303, “In vitro and in vivo antifungal activities of T-2307, a novel arylamidine” (2008).
Values after ≈ are worked out from the molar mass of the structure shown. Active and inactive are the calls of the source. The rule behind the calls is not given here. Starred links: 1 amine or outer side, 2 acyl side, 3 side chain; linkers in the order of their positions; H or OH if unused. Positions of bridges follow the written chain, without caps; N, C: chain ends. Non-standard residues stand in square brackets, D forms with d. Residues, ends and D or L forms follow the SMILES beside them. *: point of attachment. hTyr(3S-OH,4S-OH,3'-OSO3H) = N[C@H](C(=O)O)[C@H](O)[C@@H](O)c1ccc(O)c(OS(=O)(=O)O)c1; Orn(4R-OH,5R-OH) = O=C([C@H](C[C@@H](O)[C@@H](O)N[*:3])N[*:1])[*:2]; Pro(3S-OH,4S-Me) = C[C@H]1CN[C@H](C(=O)O)[C@H]1O; X1 = CCCCCOc1ccc(-c2cc(-c3ccc(C(=O)*)cc3)no2)cc1; Gln(3R-OH) = NC(=O)C[C@@H](O)[C@H](N)C(=O)O; Hyp = O=C(O)[C@@H]1C[C@@H](O)CN1

Columns and labels:
Candida tropicalis = experiment: Antifungal activity against Candida tropicalis clinical isolates after 48 hrs by broth microdilution method; assay type: functional
Procedure, shortened: (§1)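 Clinical isolates from Japanese hospitals or culture collections were tested by broth microdilution in RPMI 1640-MOPS. Inoculum was 0.57 × 10^3–2.5 × 10^3 CFU/ml for yeasts and 0.4 × 10^4–3.3 × 10^4 CFU/ml for filamentous fungi. Incubation was at 35°C for about 48 h, or 72 h where footnoted. Results were summarised as MIC range, MIC50 and MIC90.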

Candida albicans [1] = experiment: Antifungal activity against Candida albicans ATCC MYA-1003 after 47 hrs by broth microdilution method; assay type: functional; conditions: ATCC MYA-1003, 47 h
Procedure, shortened: (§2)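 Fluconazole-resistant or susceptible-dose-dependent ATCC C. albicans strains were tested by CLSI M27-A2 broth microdilution in RPMI 1640–0.165 M MOPS, pH 7.0, with a final inoculum of 1.1–1.5 × 10^3 CFU/ml at 35°C for about 47 h. MIC was the lowest concentration with a prominent (~50%) turbidity decrease relative to growth control; amphotericin B was read at complete inhibition.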

Aspergillus fumigatus [2] = experiment: Antifungal activity against Aspergillus fumigatus IFM 46895 infected ICR mouse assessed as delay in mortality of mouse at 1 mg/kg after 6 days; assay type: functional, organism-based; design: dose 1 mg/kg
Procedure, shortened: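 Male ICR mice, 4 weeks old and SPF, were made neutropenic with intraperitoneal cyclophosphamide. The schedule was 200 mg/kg on day −3 (day −4 for Cryptococcus) plus 100 mg/kg on day +1. Infection was by tail-vein injection of 0.2 ml suspension: C. albicans 3.0 × 10^4, C. neoformans 9.1 × 10^4, A. fumigatus conidia 8.4 × 10^4 CFU/mouse. Drugs were given subcutaneously once daily for 7 days from 2 h post-infection; controls received saline. Groups had 8–10 mice.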

Cryptococcus neoformans [3] = experiment: Antifungal activity against Cryptococcus neoformans TIMM 0354 after 72 hrs by broth microdilution method; assay type: functional; conditions: TIMM 0354, 72 h
Procedure, shortened: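 CLSI M27-A2 (yeasts) or M38-A (A. fumigatus) broth microdilution in RPMI 1640 buffered to pH 7.0 with 0.165 M MOPS. Final inocula were 0.65–2.5 × 10^3 CFU/ml for yeasts and 0.87–3.8 × 10^4 CFU/ml for filamentous fungi. Incubation was at 35°C for about 48 h (72 h for C. neoformans). MIC was the lowest concentration giving a prominent (~50%) turbidity drop versus growth control; amphotericin B required complete inhibition.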

Candida albicans [4] = experiment: Antifungal activity against Candida albicans ATCC MYA-573 after 47 hrs by broth microdilution method; assay type: functional; conditions: ATCC MYA-573, 47 h; procedure, shortened: as §2
Fusarium solani = experiment: Antifungal activity against Fusarium solani IFO 31093 after 48 hrs by broth microdilution method; assay type: functional; conditions: IFO 31093, 48 h
Procedure, shortened: (§3)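 CLSI M27-A2 (yeasts) / M38-A (moulds) broth microdilution in RPMI 1640 buffered to pH 7.0 with 0.165 M MOPS. Malassezia furfur got the same medium supplemented with glucose, bile salts, glycerol, glycerol monostearate and Tween 20. Final inoculum 0.65 × 10^3–2.5 × 10^3 CFU/ml for yeasts and 0.87 × 10^4–3.8 × 10^4 CFU/ml for filamentous fungi. Incubation at 35°C except M. racemosus and F. solani, which were held at 30°C.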

Rhizopus arrhizus = experiment: Antifungal activity against Rhizopus oryzae NBRC 31005 after 24 hrs by broth microdilution method; assay type: functional; conditions: NBRC 31005, 24 h; procedure, shortened: as §3
Candida albicans [5] = experiment: Antifungal activity against Candida albicans ATCC 64550 after 47 hrs by broth microdilution method; assay type: functional; conditions: ATCC 64550, 47 h
Procedure, shortened: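 Fluconazole-resistant or susceptible-dose-dependent C. albicans ATCC strains were tested by broth microdilution in RPMI 1640-MOPS. Inoculum was 1.1 × 10^3–1.5 × 10^3 CFU/ml, with incubation at 35°C for about 47 h. Yeast MIC was read as about 50% turbidity decrease relative to growth control, except amphotericin B, read at complete inhibition.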

Candida albicans [6] = experiment: Antifungal activity against Candida albicans TIMM 1623 after 48 hrs by broth microdilution method; assay type: functional; conditions: TIMM 1623, 48 h; procedure, shortened: as §3
Scedosporium boydii = experiment: Antifungal activity against Pseudallescheria boydii NBRC 32229 after 72 hrs by broth microdilution method; assay type: functional; conditions: NBRC 32229, 72 h; procedure, shortened: as §3
Lichtheimia corymbifera = experiment: Antifungal activity against Absidia corymbifera NBRC 4009 after 24 hrs by broth microdilution method; assay type: functional; conditions: NBRC 4009, 24 h; procedure, shortened: as §3
Candida albicans [7] = experiment: Antifungal activity against Candida albicans ATCC 96901 after 47 hrs by broth microdilution method; assay type: functional; conditions: ATCC 96901, 47 h; procedure, shortened: as §2
Aspergillus nidulans = experiment: Antifungal activity against Aspergillus nidulans NBRC 33017 after 48 hrs by broth microdilution method; assay type: functional; conditions: NBRC 33017, 48 h; procedure, shortened: as §3
Mucor racemosus = experiment: Antifungal activity against Mucor racemosus NBRC5403 after 24 hrs by broth microdilution method; assay type: functional; conditions: NBRC5403, 24 h
Candida dubliniensis = experiment: Antifungal activity against Candida dubliniensis ATCC MYA-577 after 48 hrs by broth microdilution method; assay type: functional; conditions: ATCC MYA-577, 48 h; procedure, shortened: as §3
Aspergillus fumigatus [8] = experiment: Antifungal activity against Aspergillus fumigatus TIMM 0063 after 48 hrs by broth microdilution method; assay type: functional; conditions: TIMM 0063, 48 h; procedure, shortened: as §3
Trichosporon asahii = experiment: Antifungal activity against Trichosporon asahii JCM 2466 after 48 hrs by broth microdilution method; assay type: functional; conditions: JCM 2466, 48 h; procedure, shortened: as §3
Pichia kudriavzevii = experiment: Antifungal activity against Candida krusei IFO 0584 after 48 hrs by broth microdilution method; assay type: functional; conditions: IFO 0584, 48 h; procedure, shortened: as §3
Candida albicans [9] = experiment: Antifungal activity against Candida albicans ATCC 90028 after 48 hrs by broth microdilution method; assay type: functional; conditions: ATCC 90028, 48 h; procedure, shortened: as §3
[10] = tested on: Meyerozyma guilliermondii; experiment: Antifungal activity against Candida guilliermondii clinical isolates after 48 hrs by broth microdilution method; assay type: functional; procedure, shortened: as §1
Cryptococcus neoformans [11] = experiment: Antifungal activity against Cryptococcus neoformans clinical isolates after 72 hrs by broth microdilution method; assay type: functional; procedure, shortened: as §1
Aspergillus fumigatus [12] = experiment: Antifungal activity against Aspergillus fumigatus IFM 49895 after 48 hrs by broth microdilution method; assay type: functional; conditions: IFM 49895, 48 h; procedure, shortened: as §3
Trichophyton rubrum = experiment: Antifungal activity against Trichophyton rubrum NBRC 5467 after 72 hrs by broth microdilution method; assay type: functional; conditions: NBRC 5467, 72 h; procedure, shortened: as §3
Aspergillus terreus = experiment: Antifungal activity against Aspergillus terreus NBRC 33026 after 48 hrs by broth microdilution method; assay type: functional; conditions: NBRC 33026, 48 h; procedure, shortened: as §3

CCCCCOc1ccc(-c2cc(-c3ccc(C(=O)N[C@H]4C[C@@H](O)[C@@H](O)NC(=O)[C@@H]5[C@@H](O)[C@@H](C)CN5C(=O)[C@H]([C@H](O)CC(N)=O)NC(=O)[C@H]([C@H](O)[C@@H](O)c5ccc(O)c(OS(=O)(=O)O)c5)NC(=O)[C@@H]5C[C@@H](O)CN5C(=O)[C@H]([C@@H](C)O)NC4=O)cc3)no2)cc1 [MICAFUNGIN] (X1-[Orn(4R-OH,5R-OH)]T[Hyp][hTyr(3S-OH,4S-OH,3'-OSO3H)][Gln(3R-OH)][Pro(3S-OH,4S-Me)]; lactam 1-C)
MIC (Candida tropicalis): 0.0625 µg/mL (≈ 0.0492 µM) | MIC50 (Candida tropicalis): 0.0625 µg/mL (≈ 0.0492 µM) | MIC90 (Candida tropicalis): 0.125 µg/mL (≈ 0.0984 µM) | MIC (Candida albicans [1]): 0.125 µg/mL (≈ 0.0984 µM) | Activity (Aspergillus fumigatus [2]): Active | MFC (Cryptococcus neoformans [3]): > 64 µg/mL | MIC (Cryptococcus neoformans [3]): > 64 µg/mL | MIC (Candida albicans [4]): 0.0625 µg/mL (≈ 0.0492 µM) | MFC (Fusarium solani): > 64 µg/mL | MIC (Fusarium solani): > 64 µg/mL | MFC (Rhizopus arrhizus): > 64 µg/mL | MIC (Rhizopus arrhizus): > 64 µg/mL | MIC (Candida albicans [5]): 0.0625 µg/mL (≈ 0.0492 µM) | MFC (Candida albicans [6]): 4 µg/mL (≈ 3.15 µM) | MIC (Candida albicans [6]): 0.0625 µg/mL (≈ 0.0492 µM) | MFC (Scedosporium boydii): > 64 µg/mL | MIC (Scedosporium boydii): 0.5 µg/mL (≈ 0.394 µM) | MFC (Lichtheimia corymbifera): > 64 µg/mL | MIC (Lichtheimia corymbifera): 32 µg/mL (≈ 25.2 µM) | MIC (Candida albicans [7]): 0.125 µg/mL (≈ 0.0984 µM) | MFC (Aspergillus nidulans): > 64 µg/mL | MIC (Aspergillus nidulans): 0.0313 µg/mL (≈ 0.0246 µM) | MFC (Mucor racemosus): > 64 µg/mL | MIC (Mucor racemosus): 32 µg/mL (≈ 25.2 µM) | MFC (Candida dubliniensis): 8 µg/mL (≈ 6.3 µM) | MIC (Candida dubliniensis): 0.125 µg/mL (≈ 0.0984 µM) | MFC (Aspergillus fumigatus [8]): > 64 µg/mL | MIC (Aspergillus fumigatus [8]): 0.0156 µg/mL (≈ 0.0123 µM) | MFC (Trichosporon asahii): > 64 µg/mL | MIC (Trichosporon asahii): > 64 µg/mL | MFC (Pichia kudriavzevii): 0.25 µg/mL (≈ 0.197 µM) | MIC (Pichia kudriavzevii): 0.125 µg/mL (≈ 0.0984 µM) | MFC (Candida albicans [9]): 0.125 µg/mL (≈ 0.0984 µM) | MIC (Candida albicans [9]): 0.0313 µg/mL (≈ 0.0246 µM) | MIC50 [10]: 1 µg/mL (≈ 0.787 µM) | MIC90 [10]: 1 µg/mL (≈ 0.787 µM) | MIC (Cryptococcus neoformans [11]): > 64 µg/mL | MIC50 (Cryptococcus neoformans [11]): > 64 µg/mL | MIC90 (Cryptococcus neoformans [11]): > 64 µg/mL | MFC (Aspergillus fumigatus [12]): > 64 µg/mL | MIC (Aspergillus fumigatus [12]): 0.0313 µg/mL (≈ 0.0246 µM) | MFC (Trichophyton rubrum): > 64 µg/mL | MIC (Trichophyton rubrum): 0.0313 µg/mL (≈ 0.0246 µM) | MFC (Aspergillus terreus): > 64 µg/mL | MIC (Aspergillus terreus): 0.0313 µg/mL (≈ 0.0246 µM)
